# Test system: HEK-293T
# Assay: Multiplex assay against HEK293T
# Assay type: toxicity, cell-based
# Details: human
# Outline: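 Four dyes were applied at seeding to live cells: Hoechst33342, BioTracker Green Microtubule Cytoskeleton Dye, MitoTracker Red and Annexin V Alexa Fluor 680. Imaging after compound addition used a CQ1 microscope at 37°C and 5% CO2. CellPathfinder machine-learning gating then sorted cells into Hoechst high-intensity objects or normal cells, normal cells into healthy, pyknosed or fragmented nuclei, and pyknosed cells into mitotic or apoptotic, with tubulin, mitochondrial-mass and membrane-permeability phenotypes given as per cents of healthy-nucleus cells.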
# [1] = 12 h, 1 µM, compound concentration 1 uM, replicate 1
# [2] = 12 h, 1 µM, compound concentration 1 uM, replicate 2
# [3] = 12 h, 10 µM, compound concentration 10 uM, replicate 1
# [4] = 12 h, 10 µM, compound concentration 10 uM, replicate 2
# [5] = 24 h, 1 µM, compound concentration 1 uM, replicate 1
# [6] = 24 h, 1 µM, compound concentration 1 uM, replicate 2
# [7] = 24 h, 10 µM, compound concentration 10 uM, replicate 1
# [8] = 24 h, 10 µM, compound concentration 10 uM, replicate 2
# [9] = 48 h, 1 µM, compound concentration 1 uM, replicate 1
# [10] = 48 h, 1 µM, compound concentration 1 uM, replicate 2
# [11] = 48 h, 10 µM, compound concentration 10 uM, replicate 1
# [12] = 48 h, 10 µM, compound concentration 10 uM, replicate 2
compound,measurement,setting,value
CCCCC(=O)N(Cc1ccc(-c2ccccc2-c2nnn[nH]2)cc1)[C@H](C(=O)O)C(C)C,Population Apoptotic (%),[1],44%
same,Population Fragmented Nuclei (%),[1],7%
same,Population Healthy Nuclei (%),[1],80%
same,Population Hoechst High Intensity Objects (%),[1],9%
same,Population Membrane Permeable-Phenotype (%),[1],0%
same,Population Mitochondria Different-Phenotype (%),[1],36%
same,Population Mitotic Cells (%),[1],55%
same,Population Normal (%),[1],90%
same,Population Pyknosed Nuclei (%),[1],12%
same,Population Tubulin-Different-Phenotype (%),[1],16%
same,Total Cell Count,[1],469
same,Population Apoptotic (%),[2],40%
same,Population Fragmented Nuclei (%),[2],6%
same,Population Healthy Nuclei (%),[2],74%
same,Population Hoechst High Intensity Objects (%),[2],11%
same,Population Mitochondria Different-Phenotype (%),[2],49%
same,Population Mitotic Cells (%),[2],59%
same,Population Normal (%),[2],88%
same,Population Pyknosed Nuclei (%),[2],18%
same,Population Tubulin-Different-Phenotype (%),[2],21%
same,Total Cell Count,[2],290
same,Population Apoptotic (%),[3],21%
same,Population Fragmented Nuclei (%),[3],7%
same,Population Healthy Nuclei (%),[3],83%
same,Population Hoechst High Intensity Objects (%),[3],5%
same,Population Membrane Permeable-Phenotype (%),[3],0%
same,Population Mitochondria Different-Phenotype (%),[3],30%
same,Population Mitotic Cells (%),[3],78%
same,Population Normal (%),[3],94%
same,Population Pyknosed Nuclei (%),[3],8%
same,Population Tubulin-Different-Phenotype (%),[3],19%
same,Total Cell Count,[3],507
same,Population Apoptotic (%),[4],51%
same,Population Fragmented Nuclei (%),[4],5%
same,Population Healthy Nuclei (%),[4],81%
same,Population Hoechst High Intensity Objects (%),[4],10%
same,Population Mitochondria Different-Phenotype (%),[4],63%
same,Population Mitotic Cells (%),[4],48%
same,Population Normal (%),[4],89%
same,Population Pyknosed Nuclei (%),[4],13%
same,Total Cell Count,[4],310
same,Population Apoptotic (%),[5],30%
same,Population Fragmented Nuclei (%),[5],11%
same,Population Healthy Nuclei (%),[5],78%
same,Population Hoechst High Intensity Objects (%),[5],5%
same,Population Membrane Permeable-Phenotype (%),[5],0%
same,Population Mitochondria Different-Phenotype (%),[5],21%
same,Population Mitotic Cells (%),[5],70%
same,Population Normal (%),[5],94%
same,Population Pyknosed Nuclei (%),[5],10%
same,Population Tubulin-Different-Phenotype (%),[5],12%
same,Total Cell Count,[5],630
same,Population Apoptotic (%),[6],32%
same,Population Fragmented Nuclei (%),[6],9%
same,Population Healthy Nuclei (%),[6],82%
same,Population Hoechst High Intensity Objects (%),[6],6%
same,Population Mitochondria Different-Phenotype (%),[6],26%
same,Population Mitotic Cells (%),[6],67%
same,Population Normal (%),[6],93%
same,Population Pyknosed Nuclei (%),[6],8%
same,Total Cell Count,[6],429
same,Population Apoptotic (%),[7],20%
same,Population Fragmented Nuclei (%),[7],9%
same,Population Healthy Nuclei (%),[7],82%
same,Population Hoechst High Intensity Objects (%),[7],5%
same,Population Membrane Permeable-Phenotype (%),[7],0%
same,Population Mitochondria Different-Phenotype (%),[7],19%
same,Population Mitotic Cells (%),[7],79%
same,Population Normal (%),[7],94%
same,Population Pyknosed Nuclei (%),[7],7%
same,Population Tubulin-Different-Phenotype (%),[7],11%
same,Total Cell Count,[7],663
same,Population Apoptotic (%),[8],35%
same,Population Hoechst High Intensity Objects (%),[8],7%
same,Population Mitochondria Different-Phenotype (%),[8],30%
same,Population Mitotic Cells (%),[8],64%
same,Population Normal (%),[8],92%
same,Population Tubulin-Different-Phenotype (%),[8],13%
same,Total Cell Count,[8],420
same,Population Apoptotic (%),[9],18%
same,Population Fragmented Nuclei (%),[9],13%
same,Population Healthy Nuclei (%),[9],80%
same,Population Hoechst High Intensity Objects (%),[9],2%
same,Population Membrane Permeable-Phenotype (%),[9],1%
same,Population Mitochondria Different-Phenotype (%),[9],12%
same,Population Mitotic Cells (%),[9],81%
same,Population Normal (%),[9],97%
same,Population Pyknosed Nuclei (%),[9],5%
same,Population Tubulin-Different-Phenotype (%),[9],7%
same,Total Cell Count,[9],1024
same,Population Apoptotic (%),[10],19%
same,Population Fragmented Nuclei (%),[10],14%
same,Population Healthy Nuclei (%),[10],79%
same,Population Hoechst High Intensity Objects (%),[10],3%
same,Population Membrane Permeable-Phenotype (%),[10],0%
same,Population Mitochondria Different-Phenotype (%),[10],16%
same,Population Mitotic Cells (%),[10],80%
same,Population Normal (%),[10],96%
same,Population Pyknosed Nuclei (%),[10],6%
same,Population Tubulin-Different-Phenotype (%),[10],9%
same,Total Cell Count,[10],653
same,Population Apoptotic (%),[11],14%
same,Population Fragmented Nuclei (%),[11],14%
same,Population Healthy Nuclei (%),[11],81%
same,Population Hoechst High Intensity Objects (%),[11],1%
same,Population Membrane Permeable-Phenotype (%),[11],2%
same,Population Mitochondria Different-Phenotype (%),[11],8%
same,Population Mitotic Cells (%),[11],85%
same,Population Normal (%),[11],98%
same,Population Pyknosed Nuclei (%),[11],3%
same,Population Tubulin-Different-Phenotype (%),[11],8%
same,Total Cell Count,[11],1205
same,Population Apoptotic (%),[12],15%
same,Population Healthy Nuclei (%),[12],78%
same,Population Hoechst High Intensity Objects (%),[12],2%
same,Population Membrane Permeable-Phenotype (%),[12],0%
same,Population Mitochondria Different-Phenotype (%),[12],17%
same,Population Mitotic Cells (%),[12],84%
same,Population Normal (%),[12],97%
same,Population Pyknosed Nuclei (%),[12],7%
same,Total Cell Count,[12],623
Cc1onc(-c2ccccc2Cl)c1C(=O)N(C)c1ccc(Cl)cc1,Population Apoptotic (%),[1],35%
same,Population Fragmented Nuclei (%),[1],8%
same,Population Healthy Nuclei (%),[1],79%
same,Population Hoechst High Intensity Objects (%),[1],9%
same,Population Membrane Permeable-Phenotype (%),[1],0%
same,Population Mitochondria Different-Phenotype (%),[1],41%
same,Population Mitotic Cells (%),[1],64%
same,Population Normal (%),[1],90%
same,Population Pyknosed Nuclei (%),[1],12%
same,Population Tubulin-Different-Phenotype (%),[1],25%
same,Total Cell Count,[1],375
same,Population Apoptotic (%),[2],37%
same,Population Fragmented Nuclei (%),[2],3%
same,Population Healthy Nuclei (%),[2],84%
same,Population Hoechst High Intensity Objects (%),[2],6%
same,Population Mitochondria Different-Phenotype (%),[2],59%
same,Population Mitotic Cells (%),[2],62%
same,Population Normal (%),[2],93%
same,Total Cell Count,[2],320
same,Population Apoptotic (%),[3],38%
same,Population Fragmented Nuclei (%),[3],7%
same,Population Healthy Nuclei (%),[3],79%
same,Population Hoechst High Intensity Objects (%),[3],12%
same,Population Membrane Permeable-Phenotype (%),[3],0%
same,Population Mitochondria Different-Phenotype (%),[3],49%
same,Population Mitotic Cells (%),[3],61%
same,Population Normal (%),[3],87%
same,Population Pyknosed Nuclei (%),[3],13%
same,Population Tubulin-Different-Phenotype (%),[3],43%
same,Total Cell Count,[3],357
same,Population Apoptotic (%),[4],45%
same,Population Fragmented Nuclei (%),[4],4%
same,Population Healthy Nuclei (%),[4],80%
same,Population Hoechst High Intensity Objects (%),[4],6%
same,Population Mitochondria Different-Phenotype (%),[4],65%
same,Population Mitotic Cells (%),[4],54%
same,Population Normal (%),[4],93%
same,Population Pyknosed Nuclei (%),[4],14%
same,Population Tubulin-Different-Phenotype (%),[4],35%
same,Total Cell Count,[4],330
same,Population Apoptotic (%),[5],23%
same,Population Fragmented Nuclei (%),[5],9%
same,Population Healthy Nuclei (%),[5],81%
same,Population Hoechst High Intensity Objects (%),[5],5%
same,Population Membrane Permeable-Phenotype (%),[5],1%
same,Population Mitochondria Different-Phenotype (%),[5],21%
same,Population Mitotic Cells (%),[5],76%
same,Population Normal (%),[5],94%
same,Population Pyknosed Nuclei (%),[5],9%
same,Population Tubulin-Different-Phenotype (%),[5],14%
same,Total Cell Count,[5],523
same,Population Apoptotic (%),[6],42%
same,Population Fragmented Nuclei (%),[6],5%
same,Population Hoechst High Intensity Objects (%),[6],3%
same,Population Mitochondria Different-Phenotype (%),[6],44%
same,Population Mitotic Cells (%),[6],57%
same,Population Normal (%),[6],96%
same,Population Pyknosed Nuclei (%),[6],12%
same,Population Tubulin-Different-Phenotype (%),[6],18%
same,Total Cell Count,[6],383
same,Population Apoptotic (%),[7],45%
same,Population Fragmented Nuclei (%),[7],8%
same,Population Healthy Nuclei (%),[7],79%
same,Population Hoechst High Intensity Objects (%),[7],5%
same,Population Membrane Permeable-Phenotype (%),[7],1%
same,Population Mitochondria Different-Phenotype (%),[7],32%
same,Population Mitotic Cells (%),[7],54%
same,Population Normal (%),[7],94%
same,Population Pyknosed Nuclei (%),[7],12%
same,Population Tubulin-Different-Phenotype (%),[7],20%
same,Total Cell Count,[7],478
same,Population Apoptotic (%),[8],29%
same,Population Fragmented Nuclei (%),[8],7%
same,Population Healthy Nuclei (%),[8],82%
same,Population Hoechst High Intensity Objects (%),[8],3%
same,Population Membrane Permeable-Phenotype (%),[8],0%
same,Population Mitochondria Different-Phenotype (%),[8],47%
same,Population Mitotic Cells (%),[8],70%
same,Population Normal (%),[8],96%
same,Population Pyknosed Nuclei (%),[8],9%
same,Total Cell Count,[8],413
same,Population Apoptotic (%),[9],21%
same,Population Fragmented Nuclei (%),[9],14%
same,Population Healthy Nuclei (%),[9],79%
same,Population Hoechst High Intensity Objects (%),[9],2%
same,Population Membrane Permeable-Phenotype (%),[9],0%
same,Population Mitochondria Different-Phenotype (%),[9],11%
same,Population Mitotic Cells (%),[9],78%
same,Population Normal (%),[9],97%
same,Population Pyknosed Nuclei (%),[9],6%
same,Population Tubulin-Different-Phenotype (%),[9],9%
same,Total Cell Count,[9],932
same,Population Apoptotic (%),[10],31%
same,Population Fragmented Nuclei (%),[10],11%
same,Population Healthy Nuclei (%),[10],82%
same,Population Membrane Permeable-Phenotype (%),[10],1%
same,Population Mitochondria Different-Phenotype (%),[10],23%
same,Population Mitotic Cells (%),[10],68%
same,Population Pyknosed Nuclei (%),[10],5%
same,Population Tubulin-Different-Phenotype (%),[10],12%
same,Total Cell Count,[10],620
same,Population Apoptotic (%),[11],33%
same,Population Fragmented Nuclei (%),[11],14%
same,Population Healthy Nuclei (%),[11],76%
same,Population Hoechst High Intensity Objects (%),[11],3%
same,Population Membrane Permeable-Phenotype (%),[11],1%
same,Population Mitochondria Different-Phenotype (%),[11],16%
same,Population Mitotic Cells (%),[11],66%
same,Population Normal (%),[11],96%
same,Population Pyknosed Nuclei (%),[11],8%
same,Population Tubulin-Different-Phenotype (%),[11],15%
same,Total Cell Count,[11],755
same,Population Apoptotic (%),[12],20%
same,Population Fragmented Nuclei (%),[12],12%
same,Population Healthy Nuclei (%),[12],81%
same,Population Membrane Permeable-Phenotype (%),[12],0%
same,Population Mitochondria Different-Phenotype (%),[12],25%
same,Population Mitotic Cells (%),[12],79%
same,Population Pyknosed Nuclei (%),[12],6%
same,Population Tubulin-Different-Phenotype (%),[12],16%
same,Total Cell Count,[12],652
